Experimental findings from ChEMBL document CHEMBL4196187, “Peloruside E (22-Norpeloruside A), a Pelorusane Macrolide from the New Zealand Marine Sponge Mycale hentscheli, Retains Microtubule-Stabilizing Properties” (J Nat Prod, 2018) are described below.

Assay [1] has as its system HL-60. The experiment in a line: Cell cycle arrest in human HL60 cells assessed as accumulation at S phase at 500 nM after 18 hrs by propidium iodide staining based flow cytometry (reference value: 20%). Format: functional. Background: In flow cytometry, cells or beads pass a laser one at a time.
Assay [2] has as its system HL-60. Kind of assay: Cell cycle arrest in human HL60 cells assessed as accumulation at S phase at 100 nM after 18 hrs by propidium iodide staining based flow cytometry (reference value: 20%). Format: functional.
For assay [3], the system named is HL-60. Kind of assay: Growth inhibition of human HL60 cells after 48 hrs by MTT assay. Format: functional, cell-based. The conditions noted are these: HL-60, 48 h. The method, boiled down: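 Human promyelocytic leukemia HL-60 cells; MTT cell proliferation read-out after 48 h incubation. IC50 derived from n = 3 replicates, reported as SEM.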
In assay [4] the test system is HL-60. Kind of assay: Cell cycle arrest in human HL60 cells assessed as accumulation at G1 phase at 100 nM after 18 hrs by propidium iodide staining based flow cytometry (reference value: 62%). Format: functional.
In assay [5] the test system is HL-60. Kind of assay: Cell cycle arrest in human HL60 cells assessed as accumulation at G1 phase at 500 nM after 18 hrs by propidium iodide staining based flow cytometry (reference value: 62%). Type of assay: functional.
Assay [6] relates to HL-60. Kind of assay: Cell cycle arrest in human HL60 cells assessed as accumulation at G2/M phase at 100 nM after 18 hrs by propidium iodide staining based flow cytometry (reference value: 19%). Type of assay: functional.
Assay [7] deals with HL-60. Kind of assay: Cell cycle arrest in human HL60 cells assessed as accumulation at G2/M phase at 500 nM after 18 hrs by propidium iodide staining based flow cytometry (reference value: 19%). Format: functional.
A further assay is filed under the species Sus scrofa. The experiment in a line: Induction of porcine brain tubulin polymerization at 2.8 uM measured at 1 min interval over 100 mins by fluorescence assay.
The subject of assay [8] is HL-60. Kind of assay: Cell cycle arrest in human HL60 cells assessed as accumulation at S phase at 1500 nM after 18 hrs by propidium iodide staining based flow cytometry (reference value: 20%). Format: functional.
Assay [9] has as its system HL-60. Kind of assay: Cell cycle arrest in human HL60 cells assessed as accumulation at S phase at 300 nM after 18 hrs by propidium iodide staining based flow cytometry (reference value: 20%). Type of assay: functional.
The subject of assay [10] is HL-60. Kind of assay: Cell cycle arrest in human HL60 cells assessed as accumulation at G1 phase at 300 nM after 18 hrs by propidium iodide staining based flow cytometry (reference value: 62%). Format: functional.
Assay [11] relates to HL-60. Kind of assay: Cell cycle arrest in human HL60 cells assessed as accumulation at G1 phase at 1500 nM after 18 hrs by propidium iodide staining based flow cytometry (reference value: 62%). Format: functional.
Assay [12] deals with HL-60. Kind of assay: Cell cycle arrest in human HL60 cells assessed as accumulation at G2/M phase at 300 nM after 18 hrs by propidium iodide staining based flow cytometry (reference value: 19%). Format: functional.
In assay [13] the test system is HL-60. Kind of assay: Cell cycle arrest in human HL60 cells assessed as accumulation at G2/M phase at 1500 nM after 18 hrs by propidium iodide staining based flow cytometry (reference value: 19%). Format: functional.
The test system of assay [14] is HL-60. The experiment in a line: Cell cycle arrest in human HL60 cells assessed as accumulation at S phase at 1000 nM after 18 hrs by propidium iodide staining based flow cytometry (reference value: 20%). Format: functional.
Assay [15] concerns HL-60. Kind of assay: Cell cycle arrest in human HL60 cells assessed as accumulation at G1 phase at 1000 nM after 18 hrs by propidium iodide staining based flow cytometry (reference value: 62%). Type of assay: functional.
Assay [16] deals with HL-60. Kind of assay: Cell cycle arrest in human HL60 cells assessed as accumulation at G2/M phase at 1000 nM after 18 hrs by propidium iodide staining based flow cytometry (reference value: 19%). Type of assay: functional.

Active and inactive are the calls of the source. The calls are words filed in the database; no cut-off is given here.

One may read the IC50 as the midpoint of a concentration-inhibition curve. High values mean lower potency, low ones higher potency. Take `CC[C@H](/C=C(/C)[C@@H]1C[C@@H](OC)C[C@H](O)C(C)(C)[C@@]2(O)O[C@@H](C[C@@H](OC)[C@H](O)C(=O)O1)C[C@@H](OC)[C@H]2O)CO`: the Activity in the assay with HL-60 [1] is given as 23%; with HL-60 [2] it was 23%; in the assay on HL-60 [4] it was 27%; in the assay with HL-60 [5] it was 30%; in the assay on HL-60 [6] it was 50%; with HL-60 [7], 47%. Also, the concentration for half-maximal inhibition (IC50) in the assay with HL-60 [3] turned out to be 19 nM. Besides, the induction entry in the assay listed under Sus scrofa is “Active”.

Consider `CC[C@H](/C=C(/C)[C@@H]1C[C@@H](OC)C[C@H](O)[C@@H](C)[C@@]2(O)O[C@@H](C[C@@H](OC)[C@H](O)C(=O)O1)C[C@@H](OC)[C@H]2O)CO`, for which the Activity is recorded as 23% in the assay on HL-60 [8]; 22% with HL-60 [9]; 38% in the assay with HL-60 [10]; 29% with HL-60 [11]; 39% with HL-60 [12]; 49% with HL-60 [13]. This compound also had a concentration for half-maximal inhibition (IC50) in the assay with HL-60 [3] of 90 nM.

Consider `CC(=O)O[C@H]1C(=O)[C@@]2(C)[C@H]([C@H](OC(=O)c3ccccc3)[C@]3(O)C[C@H](OC(=O)[C@H](O)[C@@H](NC(=O)c4ccccc4)c4ccccc4)C(C)=C1C3(C)C)[C@]1(OC(C)=O)CO[C@@H]1C[C@@H]2O` [PACLITAXEL], for which the Activity in the assay on HL-60 [14] is 19%; in the assay with HL-60 [15], 28%; with HL-60 [16], 53%. Further, in the assay listed under Sus scrofa, the induction entry is “Active”.
